Calls of active or inactive are those of the source. The rule behind the calls is not given here.
Experiments:
[1] = system: MINO; assay: Induction of apoptosis in human MINO cells at 333 nM for 48 hrs by Annexin-V/propidium iodide staining based flow cytometric analysis; format: functional, cell-based
Procedure, shortened: (§1)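 Cells plated at 2 × 10^6 per well and treated 48 h at 3,000–0.15 nM (3-fold dilutions) or 1% DMSO. Harvested, washed in cold PBS, stained with Annexin V Alexa Fluor 488/propidium iodide, analysed by flow cytometry for % live, apoptotic and necrotic cells. Mean of two independent experiments.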

[2] = system: TMD8; assay: Induction of apoptosis in human TMD8 cells assessed as decrease in PARP level measured after 48 hrs by Western blot analysis; format: functional, cell-based; settings: dose 0.15-3000 nM
Procedure, shortened: (§2)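 TMD8 or Mino cells (2 × 10^6 per well) exposed 48 h to 3000–0.15 nM (3-fold dilution) or 1% DMSO. Lysates BCA-normalised, 8–30 μg per lane on 4–20% Tris-glycine gels, transferred to nitrocellulose, probed with antibodies, HRP chemiluminescence detection and densitometry. Representative of two independent experiments.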

[3] = target: T1, Protein cereblon/Tyrosine-protein kinase BTK (Homo sapiens, UniProt Q06187+Q96SW2); assay: PROTAC activity at BTK/CRBN protein protein interaction in human JeKo-1 cell assessed as Hook effect incubated at >333 nM for 17 hrs measured by Western blot analysis; format: cell-based
Procedure, shortened: (§3)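 Ramos or JeKo-1 cells (2 × 10^6 per well) were exposed for 17 h to 3000–0.15 nM PROTAC in 3-fold steps. Cells were lysed and analysed by western blot, with BTK normalised to β-actin. DC50 and Dmax come from the dose-response; DC50 is the mean ± SD of two independent experiments.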

[4] = system: MINO; assay: Induction of apoptosis in human MINO cells assessed as downregulation in Mcl-1 level measured at 0.15 to 3000 nM after 48 hrs by Western blot analysis; format: functional, cell-based; settings: dose 0.15-3000 nM; procedure, shortened: as §2
[5] = system: TMD8; assay: Induction of apoptosis in human TMD8 cells measured after 48 hrs by Annexin-V/propidium iodide staining based flow cytometric analysis; format: functional, cell-based; settings: dose 0.15-3000 nM; procedure, shortened: as §1
[6] = system: TMD8; assay: Induction of apoptosis in human TMD8 cells assessed as increase in cleaved caspase 3 level measured after 48 hrs by Western blot analysis; format: functional, cell-based; settings: dose 0.15-3000 nM; procedure, shortened: as §2
[7] = system: MINO; assay: Induction of apoptosis in human MINO cells assessed as decrease in PARP level measured after 48 hrs by Western blot analysis; format: functional, cell-based; settings: dose 0.15-3000 nM; procedure, shortened: as §2
[8] = system: MINO; assay: Induction of apoptosis in human MINO cells assessed as increase in cleaved caspase 3 level measured after 48 hrs by Western blot analysis; format: functional, cell-based; settings: dose 0.15-3000 nM; procedure, shortened: as §2
[9] = target: T1, Protein cereblon/Tyrosine-protein kinase BTK; assay: PROTAC activity at BTK/CRBN protein protein interaction in human Ramos cell assessed as degradation of BTK preincubated with neddylation inhibitor MLN-4924 for 2 hrs followed by compound addition at 111 nM for 4 hrs measured by Western blot analysis; format: cell-based
Procedure, shortened: (§4)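 Ramos cells were pre-treated for 2 h with bortezomib (proteasome inhibitor) or MLN-4924 (NEDD8-activating enzyme inhibitor), then given 111 nM degrader for 4 h. BTK level was assessed by western blot.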

[10] = target: T2, Tyrosine-protein kinase BTK (Homo sapiens, UniProt Q06187); assay: Inhibition of BTK in HEK293 cells using NanoGlo substrate incubated for 2 hrs by NanoBRET assay; format: cell-based
[11] = system: TMD8; assay: Induction of apoptosis in human TMD8 cells assessed as downregulation in Mcl-1 level measured at 0.15 to 3000 nM after 48 hrs by Western blot analysis; format: functional, cell-based; settings: dose 0.15-3000 nM; procedure, shortened: as §2
[12] = system: TMD8; assay: Induction of apoptosis in human TMD8 cells assessed as decrease in caspase 3 level measured after 48 hrs by Western blot analysis; format: functional, cell-based; settings: dose 0.15-3000 nM; procedure, shortened: as §2
[13] = target: Protein cereblon (Homo sapiens, UniProt Q96SW2); assay: Inhibition of CRBN in HEK293 cells using NanoGlo substrate incubated for 2 hrs by NanoBRET assay; format: cell-based
[14] = system: MINO; assay: Induction of apoptosis in human MINO cells assessed as increase in cleaved PARP level measured after 48 hrs by Western blot analysis; format: functional, cell-based; settings: dose 0.15-3000 nM; procedure, shortened: as §2
[15] = system: TMD8; assay: Induction of apoptosis in human TMD8 cells at 333 nM for 48 hrs by Annexin-V/propidium iodide staining based flow cytometric analysis; format: functional, cell-based; procedure, shortened: as §1
[16] = system: MINO; assay: Induction of apoptosis in human MINO cells assessed as downregulation in Bcl-2 level measured at 0.15 to 3000 nM after 48 hrs by Western blot analysis; format: functional, cell-based; settings: dose 0.15-3000 nM; procedure, shortened: as §2
[17] = system: TMD8; assay: Induction of apoptosis in human TMD8 cells assessed as downregulation in Bcl-2 level measured at 0.15 to 3000 nM after 48 hrs by Western blot analysis; format: functional, cell-based; settings: dose 0.15-3000 nM; procedure, shortened: as §2
[18] = Cytotoxicity against human MINO cells incubated for 48 hrs by celltitre glo 2.0 assay; format: functional, cell-based
[19] = system: MINO; assay: Induction of apoptosis in human MINO cells measured after 48 hrs by Annexin-V/propidium iodide staining based flow cytometric analysis; format: functional, cell-based; settings: dose 0.15-3000 nM; procedure, shortened: as §1
[20] = system: MINO; assay: Induction of apoptosis in human MINO cells assessed as decrease in caspase 3 level measured after 48 hrs by Western blot analysis; format: functional, cell-based; settings: dose 0.15-3000 nM; procedure, shortened: as §2
[21] = target: T2, Tyrosine-protein kinase BTK; assay: Binding affinity to full length BTK (unknown origin) assessed as dissociation constant measured at 37 degree C by TR-FRET assay
[22] = target: T1, Protein cereblon/Tyrosine-protein kinase BTK; assay: PROTAC activity at BTK/CRBN protein protein interaction in human Ramos cell assessed as degradation of BTK incubated at 111 nM for 17 hrs in presence of GDC-0853 at 1 uM measured by Western blot analysis; format: cell-based
[23] = target: T1, Protein cereblon/Tyrosine-protein kinase BTK; assay: PROTAC activity at BTK/CRBN protein protein interaction in human Ramos cell assessed as degradation of BTK preincubated with proteasome inhibitor bortezomib for 2 hrs followed by compound addition at 111 nM for 4 hrs measured by Western blot analysis; format: cell-based; procedure, shortened: as §4
[24] = target: T1, Protein cereblon/Tyrosine-protein kinase BTK; assay: PROTAC activity at BTK/CRBN protein protein interaction in human Ramos cell assessed as Hook effect incubated at >333 nM for 17 hrs measured by Western blot analysis; format: cell-based; procedure, shortened: as §3
[25] = system: TMD8; assay: Induction of apoptosis in human TMD8 cells assessed as increase in cleaved PARP level measured after 48 hrs by Western blot analysis; format: functional, cell-based; settings: dose 0.15-3000 nM; procedure, shortened: as §2

T1 sequence (Q06187 2-659 limits assumed): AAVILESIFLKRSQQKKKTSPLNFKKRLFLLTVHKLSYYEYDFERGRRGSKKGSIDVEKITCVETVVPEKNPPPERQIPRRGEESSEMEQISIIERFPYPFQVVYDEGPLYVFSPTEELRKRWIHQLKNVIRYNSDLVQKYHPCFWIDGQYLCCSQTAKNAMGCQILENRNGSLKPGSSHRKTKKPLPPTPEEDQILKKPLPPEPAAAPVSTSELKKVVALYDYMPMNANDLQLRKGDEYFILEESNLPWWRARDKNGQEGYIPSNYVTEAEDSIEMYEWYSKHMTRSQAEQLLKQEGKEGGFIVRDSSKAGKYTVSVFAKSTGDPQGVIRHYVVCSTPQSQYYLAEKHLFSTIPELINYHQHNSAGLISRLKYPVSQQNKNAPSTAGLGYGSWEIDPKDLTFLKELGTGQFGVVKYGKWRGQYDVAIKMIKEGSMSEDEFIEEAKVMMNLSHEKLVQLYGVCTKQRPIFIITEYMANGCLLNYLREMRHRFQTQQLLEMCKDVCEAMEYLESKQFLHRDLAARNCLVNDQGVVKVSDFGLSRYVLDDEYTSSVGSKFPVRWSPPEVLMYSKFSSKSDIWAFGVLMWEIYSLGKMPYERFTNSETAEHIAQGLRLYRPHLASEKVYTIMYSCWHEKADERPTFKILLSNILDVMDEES
T1 sequence (Q96SW2 whole entry partner): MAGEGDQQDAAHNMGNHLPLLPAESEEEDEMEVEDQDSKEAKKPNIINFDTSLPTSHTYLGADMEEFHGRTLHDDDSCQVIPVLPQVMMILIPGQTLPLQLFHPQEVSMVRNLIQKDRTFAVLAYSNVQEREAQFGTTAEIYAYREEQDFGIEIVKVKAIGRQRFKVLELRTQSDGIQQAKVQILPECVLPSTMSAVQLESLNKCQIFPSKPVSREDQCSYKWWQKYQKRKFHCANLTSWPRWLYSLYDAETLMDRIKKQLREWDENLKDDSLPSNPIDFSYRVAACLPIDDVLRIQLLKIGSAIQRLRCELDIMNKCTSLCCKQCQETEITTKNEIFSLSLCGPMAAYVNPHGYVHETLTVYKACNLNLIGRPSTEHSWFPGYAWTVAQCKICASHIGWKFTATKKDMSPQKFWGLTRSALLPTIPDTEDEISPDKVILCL
T2 sequence (Q06187 whole entry): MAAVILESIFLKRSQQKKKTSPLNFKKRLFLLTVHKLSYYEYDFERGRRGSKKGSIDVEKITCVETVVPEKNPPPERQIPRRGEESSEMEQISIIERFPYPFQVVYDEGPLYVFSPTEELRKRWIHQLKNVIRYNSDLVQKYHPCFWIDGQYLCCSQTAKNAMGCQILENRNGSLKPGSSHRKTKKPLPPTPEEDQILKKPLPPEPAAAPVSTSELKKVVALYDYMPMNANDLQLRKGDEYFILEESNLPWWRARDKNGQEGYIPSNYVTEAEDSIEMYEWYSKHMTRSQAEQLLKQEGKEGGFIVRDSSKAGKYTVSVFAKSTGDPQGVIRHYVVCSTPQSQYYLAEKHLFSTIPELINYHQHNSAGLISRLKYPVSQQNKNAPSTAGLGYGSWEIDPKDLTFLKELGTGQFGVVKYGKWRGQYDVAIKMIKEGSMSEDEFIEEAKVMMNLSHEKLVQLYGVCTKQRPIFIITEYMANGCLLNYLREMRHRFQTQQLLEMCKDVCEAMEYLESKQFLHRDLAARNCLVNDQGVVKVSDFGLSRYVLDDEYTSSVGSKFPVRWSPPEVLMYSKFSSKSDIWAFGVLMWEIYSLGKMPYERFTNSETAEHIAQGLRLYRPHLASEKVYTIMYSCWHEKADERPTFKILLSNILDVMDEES
Sequence of Protein cereblon (Q96SW2 whole entry): as the sequence (Q96SW2 whole entry partner) above

Activity [3]: Active
Activity [9]: inactive
IC50 [10]: 97 nM
IC50 [13]: 107 nM
Kd [21]: 2.28 nM
Activity [22]: inactive
Activity [23]: inactive
Activity [24]: Active
SMILES: C[C@H]1CN(C(=O)CNc2cccc3c2C(=O)N(C2CCC(=O)NC2=O)C3=O)CCN1c1ccc(Nc2cc(-c3ccnc(N4CCn5c(cc6c5CC(C)(C)C6)C4=O)c3CO)cn(C)c2=O)nc1 (stereo not given in full)
Activity [1]: Active
Activity [2]: Active
Activity [4]: Active
Activity [5]: Dose-Dependent Effect
Activity [6]: Active
Activity [7]: Active
Activity [8]: Active
Activity [11]: Active
Activity [12]: Active
Activity [14]: Active
Activity [15]: Active
Activity [16]: Active
Activity [17]: Active
IC50 [18]: 2.2 nM
Activity [19]: Dose-Dependent Effect
Activity [20]: Active
Activity [25]: Active

— ChEMBL document CHEMBL5338787, “Discovery of Novel Bruton's Tyrosine Kinase PROTACs with Enhanced Selectivity and Cellular Efficacy” (J Med Chem, 2023)
